For one assay, the system named is B16. As to the kind of experiment: Cytotoxicity in mouse B16 cells assessed as reduction in cell viability incubated for 72 hrs by MTT assay. Type of assay: functional, cell-based. The following applies: B16, 72 h. The gist of the method:
(§1)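 Cells pre-incubated 24 h at 37 °C, 5% CO2, then exposed to a range of compound concentrations for 72 h. Viability read as mitochondrial MTT-to-formazan conversion, absorbance at 570 nm.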
Background: Formazan colour is commonly taken as a measure of viable cells.

Another assay concerns A549. Briefly: Cytotoxicity in human A549 cells assessed as reduction in cell viability incubated for 72 hrs by MTT assay. The settings on record: A549, 72 h.
Assay [1] deals with HepG2. As to the kind of experiment: Cytotoxicity in human HepG2 cells assessed as reduction in cell viability incubated for 72 hrs by MTT assay. Type of assay: functional, cell-based. The settings on record: HepG2, 72 h. In outline: as §1
The next assay concerns MCF7. Briefly: Cytotoxicity in human MCF7 cells assessed as reduction in cell viability incubated for 72 hrs by MTT assay. The assay is classed as functional, cell-based. The settings on record: MCF7, 72 h. In outline: as §1
In assay [2] the test system is HepG2. Briefly: Induction of ROS generation in human HepG2 cells at 2 to 6 uM incubated for 24 hrs by DCFH-DA staining based flow cytometry. Type of assay: functional, cell-based. The gist of the method: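 HepG2 seeded at 6×10^4 cells/well and grown 24 h, then treated 24 h with 2, 4 or 6 µM. Washed with PBS and serum-free medium, loaded with serum-free DCFH-DA 30 min at 37 °C, washed twice cold. Fluorescence read by flow cytometry at 488/525 nm. Mean ± SEM, n = 3.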

Assay [3] deals with HepG2. Briefly: Induction of apoptosis in human HepG2 cells assessed as apoptosis level at 6 uM incubated for 24 hrs by FITC-labelled Annexin V/PI staining based flow cytometry (reference value: 3.4%). The assay is classed as functional. In outline: (§2)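 HepG2 treated 24 h with 2, 4 or 6 µM; 0.1% DMSO vehicle control. Stained with FITC-Annexin V/PI and analysed by flow cytometry 10-15 min after staining. Annexin V+/PI- counted as early/median apoptotic, Annexin V+/PI+ as late apoptotic.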
A general note: In flow cytometry, cells or beads pass a laser one at a time.

Assay [4] has as its system HepG2. Briefly: Induction of apoptosis in human HepG2 cells assessed as apoptosis level at 2 to 4 uM incubated for 24 hrs by FITC-labelled Annexin V/PI staining based flow cytometry. Type of assay: functional, cell-based. In outline: as §2
For assay [5], the system named is HepG2. Briefly: Induction of apoptosis in human HepG2 cells assessed as apoptosis level incubated for 24 hrs by FITC-labelled Annexin V/PI staining based flow cytometry. The assay is classed as functional, cell-based. The gist of the method: as §2

Molecules are shown by their SMILES. Activity calls are given as the source filed them. The calls are words filed in the database; no cut-off is given here.

Broadly, the IC50 is the midpoint of a concentration-inhibition curve.

Consider `COc1c(OCCCCN2CCN(C)CC2)cc(O)c2c(=O)cc(-c3ccc(C(F)(F)F)cc3)oc12`, for which the IC50 in the assay on B16 amounted to 4.99 µM; in the assay on A549, 2.89 µM; in the assay with HepG2 [1], 2.4 µM; in the assay on MCF7, 2.98 µM.
On the same counts, the results for `CN(C)CCCOc1c(OCc2ccccc2)cc(O)c2c(=O)cc(-c3ccccc3)oc12` are 5.42 µM, 2.91 µM, 4.95 µM and 3.21 µM.
In the same order, the values of `CN1CCN(CCCOc2c(OCc3ccccc3)cc(O)c3c(=O)cc(-c4ccccc4)oc23)CC1` are 3.76 µM, 3.94 µM, 3.11 µM and 1.02 µM.
On the same counts, the results for `CN(C)CCCCOc1c(OCc2ccccc2)cc(O)c2c(=O)cc(-c3ccccc3)oc12` are 3.22 µM, 1.09 µM, 2.09 µM and 3.21 µM.
For `COc1c(O)cc(O)c2c(=O)cc(-c3ccccc3)oc12` [WOGONIN], the IC50 was 26.4 µM in the assay with B16, 20.1 µM in the assay with A549, 19.5 µM with HepG2 [1] and 28 µM in the assay with MCF7.
As to `CN1CCN(CCCCOc2c(OCc3ccco3)cc(O)c3c(=O)cc(-c4ccccc4)oc23)CC1`, the IC50 was found to be 3.53 µM in the assay with B16, 3.6 µM with A549, 4.11 µM with HepG2 [1] and 2.77 µM in the assay on MCF7.
In the same order, the values of `CN1CCN(CCCCOc2c(OCc3nc4ccccc4o3)cc(O)c3c(=O)cc(-c4ccccc4)oc23)CC1` are 2.08 µM, 3.87 µM, 4.11 µM and 4.98 µM.
`O=c1cc(-c2ccccc2)oc2c(OCCCCN(CCO)CCO)c(OCc3ccccc3)cc(O)c12`: the 50% inhibitory concentration (IC50) in the assay with B16 amounted to 3.76 µM; in the assay on A549 it was 4.35 µM; in the assay on HepG2 [1] it was 3.14 µM; with MCF7 it was 1.09 µM.
In the same order, the values of `COc1c(OCCCCN2CCN(C)CC2)cc(O)c2c(=O)cc(-c3ccc(Br)cc3)oc12` are 4.33 µM, 2.13 µM, 2.32 µM and 3.21 µM.
Consider `COc1ccccc1-c1cc(=O)c2c(O)cc(OCCCCN3CCN(C)CC3)c(OC)c2o1`, for which the IC50 in the assay with B16 worked out at 9.3 µM; in the assay on A549 it was 6.79 µM; in the assay on HepG2 [1], 2.33 µM; with MCF7, 5.43 µM.
For `CN1CCN(CCCCOc2c(OCc3ccccc3)cc(O)c3c(=O)cc(-c4ccccc4)oc23)CC1`, the IC50 in the assay with B16 worked out at 2.37 µM; in the assay on A549, 2.91 µM; with HepG2 [1], 1.5 µM; in the assay on MCF7 it was 2.93 µM. In addition, the Activity result was “Dose-dependent effect” in the assay on HepG2 [2], 20.7% with HepG2 [3] and “Dose-dependent effect” with HepG2 [5]. In the assay on HepG2 [4], the result was inactive.
Regarding `O=c1cc(-c2ccccc2)oc2c(OCCCN3CCOCC3)c(OCc3ccccc3)cc(O)c12`, the IC50 with B16 was found to be 10 µM; in the assay on A549, 8.91 µM; in the assay with HepG2 [1], 2.43 µM; in the assay on MCF7, 8.72 µM.
In the same order, the values of `COc1c(OCCCCN2CCN(C)CC2)cc(O)c2c(=O)cc(-c3ccc(C)cc3)oc12` are 5.43 µM, 3.81 µM, 1 µM and 4.02 µM.
In the same order, the values of `O=c1cc(-c2ccccc2)oc2c(OCCCCN3CCOCC3)c(OCc3ccccc3)cc(O)c12` are 5.41 µM, 6.6 µM, 3.29 µM and 9.9 µM.
With `Cc1ccc(COc2cc(O)c3c(=O)cc(-c4ccccc4)oc3c2OCCCCN2CCN(C)CC2)cc1`, the 50% inhibitory concentration (IC50) in the assay on B16 was found to be 3.29 µM; in the assay with A549, 3.2 µM; in the assay on HepG2 [1], 5.09 µM; in the assay on MCF7, 2.22 µM.
On the same counts, the results for `O=c1cc(-c2ccccc2)oc2c(OCCCN3CCCC3)c(OCc3ccccc3)cc(O)c12` are 7.98 µM, 4.72 µM, 2.66 µM and 2.23 µM.
In the same order, the values of `COc1c(OCCCCN2CCN(C)CC2)cc(O)c2c(=O)cc(-c3ccc(F)cc3Br)oc12` are 3.44 µM, 2.98 µM, 2.13 µM and 3.09 µM.
In the same order, the values of `CCN(CC)CCCCOc1c(OCc2ccccc2)cc(O)c2c(=O)cc(-c3ccccc3)oc12` are 4.88 µM, 3.91 µM, 1.65 µM and 1.92 µM.
For `COc1c(OCCCCN2CCN(C)CC2)cc(O)c2c(=O)cc(-c3ccc([N+](=O)[O-])cc3)oc12`, the IC50 with B16 stood at 2.89 µM; with A549, 3.21 µM; with HepG2 [1] it was 2.62 µM; with MCF7, 4.09 µM.
In the same order, the values of `COc1c(OCCCCN2CCN(C)CC2)cc(O)c2c(=O)cc(-c3cccc(F)c3)oc12` are 4.52 µM, 2.09 µM, 2.58 µM and 2.89 µM.
In the same order, the values of `CCN(CC)CCCOc1c(OCc2ccccc2)cc(O)c2c(=O)cc(-c3ccccc3)oc12` are 4.9 µM, 3.62 µM, 3.01 µM and 3.21 µM.
In the same order, the values of `O=c1cc(-c2ccccc2)oc2c(OCCCN(CCO)CCO)c(OCc3ccccc3)cc(O)c12` are 6.89 µM, 3.15 µM, 3.55 µM and 4.23 µM.
Regarding `CN1CCN(CCCCOc2c(OCc3nc4ccccc4s3)cc(O)c3c(=O)cc(-c4ccccc4)oc23)CC1`, the IC50 was determined as 2.78 µM in the assay on B16, 1.06 µM with A549, 5.44 µM in the assay with HepG2 [1] and 4.85 µM in the assay with MCF7.
In the same order, the values of `COc1c(OCCCCN2CCN(C)CC2)cc(O)c2c(=O)cc(-c3ccc(Cl)cc3)oc12` are 2.09 µM, 1.43 µM, 3.75 µM and 3.21 µM.
As to `COc1ccc(-c2cc(=O)c3c(O)cc(OCCCCN4CCN(C)CC4)c(OC)c3o2)cc1`, the IC50 came to 4.1 µM with B16, 2.32 µM in the assay with A549, 4.2 µM in the assay on HepG2 [1] and 3.98 µM in the assay with MCF7.
Take `O=c1cc(-c2ccccc2)oc2c(OCCCCN3CCCC3)c(OCc3ccccc3)cc(O)c12`: the half-maximal inhibitory concentration (IC50) with B16 is 3.21 µM; in the assay on A549 it was 1.1 µM; in the assay on HepG2 [1], 4.66 µM; in the assay on MCF7 it was 1.89 µM.
In the same order, the values of `CN1CCN(CCOc2c(OCc3ccccc3)cc(O)c3c(=O)cc(-c4ccccc4)oc23)CC1` are 4.37 µM, 4.41 µM, 2.89 µM and 4.43 µM.
`COc1c(OCCCCN2CCN(C)CC2)cc(O)c2c(=O)cc(-c3ccc(F)cc3)oc12`: the IC50 is 4.32 µM in the assay on B16, 2.22 µM in the assay on A549, 2.81 µM with HepG2 [1] and 3.86 µM in the assay on MCF7.
For the molecule `O=c1[nH]cc(F)c(=O)[nH]1` [FLUOROURACIL], the values for the IC50 with B16 and in the assay with MCF7 were 1.19 µM and 14.7 µM, respectively.
For `CN1CCN(CCCCOc2c(OCc3cccs3)cc(O)c3c(=O)cc(-c4ccccc4)oc23)CC1`, the IC50 with B16 worked out at 2.12 µM; with A549, 2.1 µM; with HepG2 [1], 4.56 µM; with MCF7, 3.18 µM.
In the same order, the values of `O=c1cc(-c2ccccc2)oc2c(OCCN(CCO)CCO)c(OCc3ccccc3)cc(O)c12` are 3.69 µM, 6.4 µM, 3.17 µM and 6.07 µM.

Values taken from ChEMBL document CHEMBL4190366, “Discovery and synthesis of novel Wogonin derivatives with potent antitumor activity in vitro” (Eur J Med Chem, 2017).
